Calls of active or inactive are those of the source. The rule behind the calls is not given here.
Key:
[1] = molecular target: TRAF2 and NCK-interacting protein kinase (Homo sapiens) (UniProt Q9UKE5); experiment: Binding affinity to wild-type human partial length TNIK (D4 to K311 residues) expressed in bacterial expression system assessed as residual binding level at 1 uM by Kinomescan method relative to control
In short: (§1)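 KINOMEscan competition binding against a panel of 468 purified kinases/mutants, compound tested at 1 μM; readout is relative binding activity versus control.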

[2] = molecular target: Tyrosine-protein kinase JAK2 (Homo sapiens) (UniProt O60674); experiment: Binding affinity to wild-type human partial length JAK2 JH1 catalytic domain (A829 to G1132 residues) expressed in mammalian expression system assessed as residual binding level at 1 uM by Kinomescan method relative to control
[3] = molecular target: LIM domain kinase 2 (Homo sapiens) (UniProt P53671); experiment: Binding affinity to wild-type human full length LIMK2 (M1 to P638 residues) expressed in bacterial expression system assessed as residual binding level at 1 uM by Kinomescan method relative to control
Chain of LIM domain kinase 2 (Homo sapiens) (P53671 whole entry, looked up, the tested form may be a part): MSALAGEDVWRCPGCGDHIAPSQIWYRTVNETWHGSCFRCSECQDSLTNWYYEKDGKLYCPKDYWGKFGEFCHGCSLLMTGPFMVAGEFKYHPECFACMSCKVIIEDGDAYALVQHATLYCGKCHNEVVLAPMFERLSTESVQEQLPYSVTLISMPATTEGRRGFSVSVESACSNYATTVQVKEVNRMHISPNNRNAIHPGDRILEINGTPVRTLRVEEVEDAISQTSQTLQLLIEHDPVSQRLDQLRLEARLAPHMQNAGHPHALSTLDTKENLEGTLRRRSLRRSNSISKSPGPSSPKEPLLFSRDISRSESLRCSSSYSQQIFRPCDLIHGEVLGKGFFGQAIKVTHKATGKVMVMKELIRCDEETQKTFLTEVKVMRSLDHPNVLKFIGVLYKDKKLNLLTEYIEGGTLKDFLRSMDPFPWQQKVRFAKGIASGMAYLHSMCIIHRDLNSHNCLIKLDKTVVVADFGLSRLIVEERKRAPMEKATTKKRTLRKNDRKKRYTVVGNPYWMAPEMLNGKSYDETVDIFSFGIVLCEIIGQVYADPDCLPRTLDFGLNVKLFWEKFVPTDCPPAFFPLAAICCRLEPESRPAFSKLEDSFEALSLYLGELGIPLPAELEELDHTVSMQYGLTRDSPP
In short: (§2)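 Single-concentration (1 μM) competition-binding screen run by KINOMEscan against a panel of 468 purified kinases and mutants. The read-out is the relative binding activity of the test compound to each kinase.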

[4] = molecular target: MAP/microtubule affinity-regulating kinase 3 (Homo sapiens) (UniProt P27448); experiment: Binding affinity to wild-type human full length MARK3 (M1 to L729 residues) expressed in bacterial expression system assessed as residual binding level at 1 uM by Kinomescan method relative to control
In short: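 KINOMEscan competition binding against 468 purified kinases/mutants, test compound at 1 µM; residual binding relative to control.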

[5] = molecular target: Death-associated protein kinase 3 (Homo sapiens) (UniProt O43293); experiment: Binding affinity to wild-type human partial length DAPK3 (M1 to A277 residues) expressed in bacterial expression system assessed as residual binding level at 1 uM by Kinomescan method relative to control
Chain of Death-associated protein kinase 3 (Homo sapiens) (O43293 whole entry, looked up, the tested form may be a part): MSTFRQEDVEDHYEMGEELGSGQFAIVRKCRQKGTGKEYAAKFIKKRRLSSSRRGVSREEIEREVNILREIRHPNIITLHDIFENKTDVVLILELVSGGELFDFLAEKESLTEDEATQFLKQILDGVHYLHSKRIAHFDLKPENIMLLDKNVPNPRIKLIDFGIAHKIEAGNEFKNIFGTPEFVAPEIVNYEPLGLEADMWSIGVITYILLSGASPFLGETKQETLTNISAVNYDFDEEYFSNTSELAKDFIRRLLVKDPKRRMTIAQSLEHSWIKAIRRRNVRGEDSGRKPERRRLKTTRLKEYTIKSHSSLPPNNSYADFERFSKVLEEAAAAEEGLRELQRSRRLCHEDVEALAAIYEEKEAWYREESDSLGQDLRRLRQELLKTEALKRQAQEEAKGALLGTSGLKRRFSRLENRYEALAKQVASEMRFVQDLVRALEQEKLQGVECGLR

[6] = tested on: Mast/stem cell growth factor receptor Kit (Homo sapiens), P10721 [V559D,V654A]; experiment: Binding affinity to human partial length KIT V559D/V654A double mutant (Y545 to D952 residues) expressed in bacterial expression system assessed as residual binding level at 1 uM by Kinomescan method relative to control
In short: (§3)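 Kinome-wide single-concentration binding screen (KINOMEscan) at 1 μM against a panel of 468 purified kinases and mutants. Read-out is relative binding of each kinase compared with control. Selectivity across the panel was summarised as an S(10) score.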

[7] = molecular target: Receptor-interacting serine/threonine-protein kinase 2 (Homo sapiens) (UniProt O43353); experiment: Binding affinity to wild-type human partial length RIPK2 (M1 to K310 residues) expressed in bacterial expression system assessed as residual binding level at 1 uM by Kinomescan method relative to control
[8] = molecular target: Cyclin-dependent kinase 11A (Homo sapiens) (UniProt Q9UQ88); experiment: Binding affinity to wild-type human partial length CDC2L2 (D391 to K730 residues) expressed in bacterial expression system assessed as residual binding level at 1 uM by Kinomescan method relative to control
[9] = molecular target: Serine/threonine-protein kinase ULK2 (Homo sapiens) (UniProt Q8IYT8); experiment: Binding affinity to wild-type human partial length ULK2 (M1 to S301 residues) expressed in mammalian expression system assessed as residual binding level at 1 uM by Kinomescan method relative to control; in short: as §1
EOL1 = experiment: Induction of apoptosis in human EOL-1 cells assessed as cleaved PARP expression level at 3 to 100 nM after 24 hrs by Western blot analysis; format: functional, cell-based
In short: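 Cells exposed to compound or DMSO for the stated periods, then lysed and immunoblotted for PARP and caspase-3 cleavage, with β-actin as loading control. NCI-H1703 stimulation used PDGF AA at 100 ng/mL.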

[10] = molecular target: Serine/threonine-protein kinase tousled-like 1 (Homo sapiens) (UniProt Q9UKI8); experiment: Binding affinity to wild-type human partial length TLK1 (K447 to A754 residues) expressed in bacterial expression system assessed as residual binding level at 1 uM by Kinomescan method relative to control
[11] = molecular target: AP2-associated protein kinase 1 (Homo sapiens) (UniProt Q2M2I8); experiment: Binding affinity to human wild-type AAK1 (G25 to L333 residues) expressed in bacterial expression system assessed as residual binding level at 1 uM by Kinomescan method relative to control; in short: as §2
Chain of AP2-associated protein kinase 1 (Homo sapiens) (Q2M2I8 whole entry, looked up, the tested form may be a part): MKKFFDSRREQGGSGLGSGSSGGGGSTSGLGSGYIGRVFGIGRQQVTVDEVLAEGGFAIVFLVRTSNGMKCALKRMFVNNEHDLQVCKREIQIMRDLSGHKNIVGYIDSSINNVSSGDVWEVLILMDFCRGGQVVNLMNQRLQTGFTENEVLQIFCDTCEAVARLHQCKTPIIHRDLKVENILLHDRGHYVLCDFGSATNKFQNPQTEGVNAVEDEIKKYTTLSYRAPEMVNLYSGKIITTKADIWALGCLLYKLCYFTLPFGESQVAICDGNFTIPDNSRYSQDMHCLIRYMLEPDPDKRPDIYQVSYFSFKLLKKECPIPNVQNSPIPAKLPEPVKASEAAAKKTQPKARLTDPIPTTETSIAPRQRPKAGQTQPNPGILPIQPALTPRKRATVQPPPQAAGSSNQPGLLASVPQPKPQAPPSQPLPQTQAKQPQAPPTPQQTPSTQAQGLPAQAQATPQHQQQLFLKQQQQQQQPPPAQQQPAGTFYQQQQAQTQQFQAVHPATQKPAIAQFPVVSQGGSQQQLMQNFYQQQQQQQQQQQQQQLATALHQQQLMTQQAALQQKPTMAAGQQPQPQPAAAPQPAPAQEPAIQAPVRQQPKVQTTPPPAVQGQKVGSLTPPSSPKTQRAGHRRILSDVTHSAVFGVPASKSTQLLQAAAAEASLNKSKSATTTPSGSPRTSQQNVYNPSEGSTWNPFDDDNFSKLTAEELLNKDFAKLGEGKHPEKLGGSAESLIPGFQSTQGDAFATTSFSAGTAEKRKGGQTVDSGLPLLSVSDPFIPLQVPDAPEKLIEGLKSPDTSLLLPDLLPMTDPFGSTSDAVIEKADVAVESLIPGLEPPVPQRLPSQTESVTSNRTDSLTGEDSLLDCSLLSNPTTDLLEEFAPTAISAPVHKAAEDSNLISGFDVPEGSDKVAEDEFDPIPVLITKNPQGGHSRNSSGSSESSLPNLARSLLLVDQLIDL

[12] = tested on: Mast/stem cell growth factor receptor Kit (Homo sapiens), P10721 [D816H]; experiment: Binding affinity to human partial length KIT D816H mutant (I571 to D952 residues) expressed in mammalian expression system assessed as residual binding level at 1 uM by Kinomescan method relative to control; in short: as §3
Chain of Mast/stem cell growth factor receptor Kit (Homo sapiens), P10721 [D816H] (P10721 whole entry D816H, the tested form may be a part): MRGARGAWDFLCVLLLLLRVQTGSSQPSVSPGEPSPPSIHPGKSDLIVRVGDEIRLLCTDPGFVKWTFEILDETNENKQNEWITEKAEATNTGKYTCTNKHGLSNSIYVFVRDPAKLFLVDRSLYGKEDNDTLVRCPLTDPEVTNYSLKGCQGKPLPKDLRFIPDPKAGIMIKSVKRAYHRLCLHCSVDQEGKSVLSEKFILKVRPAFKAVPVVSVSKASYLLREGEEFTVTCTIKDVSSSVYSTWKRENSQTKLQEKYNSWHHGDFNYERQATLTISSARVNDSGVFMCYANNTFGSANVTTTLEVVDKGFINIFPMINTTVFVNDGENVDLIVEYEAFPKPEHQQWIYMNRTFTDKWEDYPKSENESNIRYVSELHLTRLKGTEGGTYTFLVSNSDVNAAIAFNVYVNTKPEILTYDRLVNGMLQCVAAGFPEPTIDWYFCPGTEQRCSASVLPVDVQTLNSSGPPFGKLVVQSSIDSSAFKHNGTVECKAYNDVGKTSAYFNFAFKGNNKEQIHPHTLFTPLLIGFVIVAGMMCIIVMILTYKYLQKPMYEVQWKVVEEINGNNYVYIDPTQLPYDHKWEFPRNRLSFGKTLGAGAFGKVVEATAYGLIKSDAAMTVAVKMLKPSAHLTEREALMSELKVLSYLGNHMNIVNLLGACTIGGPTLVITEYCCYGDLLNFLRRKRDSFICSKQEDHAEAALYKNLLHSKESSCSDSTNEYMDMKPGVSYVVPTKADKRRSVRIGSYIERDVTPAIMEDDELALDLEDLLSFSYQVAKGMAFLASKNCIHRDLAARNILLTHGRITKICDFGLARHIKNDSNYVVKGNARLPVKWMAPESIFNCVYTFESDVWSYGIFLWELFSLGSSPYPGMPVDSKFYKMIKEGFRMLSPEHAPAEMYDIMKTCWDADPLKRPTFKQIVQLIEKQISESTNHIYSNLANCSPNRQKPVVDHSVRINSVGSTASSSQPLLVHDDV

[13] = molecular target: Tyrosine-protein kinase JAK1 (Homo sapiens) (UniProt P23458); experiment: Binding affinity to wild-type human partial length JAK1 JH1 catalytic domain (V856 to K1154 residues) expressed in bacterial expression system assessed as residual binding level at 1 uM by Kinomescan method relative to control
[14] = molecular target: Bone morphogenetic protein receptor type-1A (Homo sapiens) (UniProt P36894); experiment: Binding affinity to wild-type human partial length BMPR1A (Q214 to I532 residues) expressed in bacterial expression system assessed as residual binding level at 1 uM by Kinomescan method relative to control
Chain of Bone morphogenetic protein receptor type-1A (Homo sapiens) (P36894 whole entry, the tested form may be a part): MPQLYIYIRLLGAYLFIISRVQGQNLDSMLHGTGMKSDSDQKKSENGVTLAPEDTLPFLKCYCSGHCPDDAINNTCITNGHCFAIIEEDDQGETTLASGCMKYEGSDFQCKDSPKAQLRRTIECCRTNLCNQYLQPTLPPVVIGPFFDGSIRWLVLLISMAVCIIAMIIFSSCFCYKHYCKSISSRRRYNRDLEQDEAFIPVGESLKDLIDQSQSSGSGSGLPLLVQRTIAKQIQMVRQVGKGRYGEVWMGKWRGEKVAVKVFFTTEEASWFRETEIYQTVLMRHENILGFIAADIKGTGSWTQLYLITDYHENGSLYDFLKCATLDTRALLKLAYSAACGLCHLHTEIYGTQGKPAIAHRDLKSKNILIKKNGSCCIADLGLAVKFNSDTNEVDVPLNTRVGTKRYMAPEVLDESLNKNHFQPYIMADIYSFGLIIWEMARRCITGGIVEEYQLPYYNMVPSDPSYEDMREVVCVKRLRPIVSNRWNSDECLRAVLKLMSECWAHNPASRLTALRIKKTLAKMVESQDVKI
In short: (§4)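 Single-concentration KINOMEscan (DiscoverX) binding screen at 1 μM against a panel of 468 purified kinases and mutants. The read-out is binding relative to control.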

[15] = molecular target: Serine/threonine-protein kinase TAO3 (Homo sapiens) (UniProt Q9H2K8); experiment: Binding affinity to wild-type human partial length TAOK3 (M1 to T316 residues) expressed in mammalian expression system assessed as residual binding level at 1 uM by Kinomescan method relative to control
[16] = AUC (0 to infinity) in Sprague-Dawley rat at 1 mg/kg, iv; format: ADME, organism-based; design: dose 1 mg/kg, time infinity, route intravenous; conditions: in vivo
In short: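 Male Sprague-Dawley rats (6–8 weeks) fasted overnight, dosed IV or orally; compound dissolved in 5% DMSO/40% PEG400/55% saline (dosing solution 1 mg/mL). Blood (~0.2 mL) from jugular vein into heparin; IV sampling 1 min–8 h, oral 5 min–24 h. Plasma separated by centrifugation at 2–8 °C, stored at −80 °C until analysis.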

[17] = molecular target: Phosphatidylinositol 4,5-bisphosphate 3-kinase catalytic subunit delta isoform (Homo sapiens) (UniProt O00329); experiment: Binding affinity to wild-type human partial length PIK3CD (R108 to Q1044 residues) expressed in mammalian expression system assessed as residual binding level at 1 uM by Kinomescan method relative to control
[18] = molecular target: Ephrin type-B receptor 4 (Homo sapiens) (UniProt P54760); experiment: Binding affinity to wild-type human partial length EPHB4 (H585 to G892 residues) expressed in bacterial expression system assessed as residual binding level at 1 uM by Kinomescan method relative to control
Chain of Ephrin type-B receptor 4 (Homo sapiens) (P54760 whole entry, the tested form may be a part): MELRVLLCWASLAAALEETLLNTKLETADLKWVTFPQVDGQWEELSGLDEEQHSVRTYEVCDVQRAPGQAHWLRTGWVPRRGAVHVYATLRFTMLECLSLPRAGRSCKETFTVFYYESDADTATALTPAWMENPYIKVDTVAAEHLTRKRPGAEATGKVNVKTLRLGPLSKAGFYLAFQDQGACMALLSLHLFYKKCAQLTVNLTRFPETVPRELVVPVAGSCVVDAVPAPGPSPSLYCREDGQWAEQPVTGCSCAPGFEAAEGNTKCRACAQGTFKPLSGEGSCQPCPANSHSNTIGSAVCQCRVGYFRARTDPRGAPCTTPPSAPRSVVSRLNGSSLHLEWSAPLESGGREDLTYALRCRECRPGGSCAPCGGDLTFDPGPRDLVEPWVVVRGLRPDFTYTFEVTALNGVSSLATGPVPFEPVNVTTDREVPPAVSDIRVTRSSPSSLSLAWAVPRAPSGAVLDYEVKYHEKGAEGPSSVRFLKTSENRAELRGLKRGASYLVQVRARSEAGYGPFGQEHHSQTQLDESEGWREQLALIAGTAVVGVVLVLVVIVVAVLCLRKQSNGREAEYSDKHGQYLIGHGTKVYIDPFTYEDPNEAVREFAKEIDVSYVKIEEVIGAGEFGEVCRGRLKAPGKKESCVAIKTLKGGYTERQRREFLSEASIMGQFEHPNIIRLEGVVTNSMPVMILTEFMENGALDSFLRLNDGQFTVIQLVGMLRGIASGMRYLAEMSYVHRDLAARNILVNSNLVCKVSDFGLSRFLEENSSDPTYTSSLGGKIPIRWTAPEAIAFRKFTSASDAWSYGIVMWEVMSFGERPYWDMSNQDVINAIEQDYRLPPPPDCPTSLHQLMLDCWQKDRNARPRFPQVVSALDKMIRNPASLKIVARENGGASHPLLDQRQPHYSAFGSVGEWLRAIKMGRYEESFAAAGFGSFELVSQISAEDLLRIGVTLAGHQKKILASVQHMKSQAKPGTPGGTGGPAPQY

[19] = molecular target: Dual specificity mitogen-activated protein kinase kinase 2 (Homo sapiens) (UniProt P36507); experiment: Binding affinity to wild-type human full length MEK2 (M1 to V400 residues) expressed in mammalian expression system assessed as residual binding level at 1 uM by Kinomescan method relative to control; in short: as §4
Chain of Dual specificity mitogen-activated protein kinase kinase 2 (Homo sapiens) (P36507 whole entry, the tested form may be a part): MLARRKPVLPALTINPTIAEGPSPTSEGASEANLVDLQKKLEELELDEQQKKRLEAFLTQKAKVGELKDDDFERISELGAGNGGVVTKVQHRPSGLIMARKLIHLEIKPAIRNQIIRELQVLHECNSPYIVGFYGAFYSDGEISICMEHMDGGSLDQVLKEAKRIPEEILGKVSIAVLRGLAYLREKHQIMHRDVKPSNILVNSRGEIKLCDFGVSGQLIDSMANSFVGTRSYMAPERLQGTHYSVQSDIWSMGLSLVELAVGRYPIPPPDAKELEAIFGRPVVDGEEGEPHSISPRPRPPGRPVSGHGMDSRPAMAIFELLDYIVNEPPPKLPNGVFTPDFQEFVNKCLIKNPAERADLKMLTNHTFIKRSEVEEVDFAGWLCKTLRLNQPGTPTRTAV

## Cc1ccc(NC(=O)c2ccc(CN(CCN(C)C)C(=O)c3cccnc3)cc2)cc1Nc1nccc(-c2cccnc2)n1
[1]
  Activity: 83%
[2]
  Activity: 95%
[3]
  Activity: 100%
[4]
  Activity: 80%
[5]
  Activity: 93%
[6]
  Activity: 25%
[7]
  Activity: 93%
[8]
  Activity: 96%
[9]
  Activity: 84%
EOL1
  Activity: Active
[10]
  Activity: 100%
[11]
  Activity: 100%
[12]
  Activity: 100%
[13]
  Activity: 100%
[14]
  Activity: 100%
[15]
  Activity: 100%
[16]
  AUC(0-inf): 541 ng·h/mL
[17]
  Activity: 100%
[18]
  Activity: 90%
[19]
  Activity: 86%

From ChEMBL document CHEMBL4229344 (Eur J Med Chem, 2018)
